Assay type in all cases: functional
The subject of one experiment is Staphylococcus aureus. The experiment is described as follows: Antibacterial activity against Staphylococcus aureus ATCC 2523 after 18 hrs by liquid microdilution method. The settings on record: ATCC 2523, 18 h. In short, it runs like this:
(§1)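 Broth microdilution MIC. Compound dissolved in MeOH at 512 µg/mL, serially diluted 2-fold in Mueller-Hinton medium to 1–128 µg/mL. Each dilution added to wells of Mueller-Hinton medium with standard inoculum; final MeOH below 6%. Plates sealed, agitated, incubated 37 °C, 18 h. MIC is the lowest concentration giving no colour change. Run in triplicate.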

The test system of another experiment is Enterococcus faecalis. The experiment is described as follows: Antibacterial activity against Enterococcus faecalis ATCC 29212 after 18 hrs by liquid microdilution method. The settings on record: ATCC 29212, 18 h. In short, it runs like this:
as §1

Another experiment relates to Escherichia coli. In words: Antibacterial activity against Escherichia coli ATCC 25922 after 18 hrs by liquid microdilution method. The settings on record: ATCC 25922, 18 h. In short, it runs like this:
as §1

The subject of a further experiment is Pseudomonas aeruginosa. In words: Antibacterial activity against Pseudomonas aeruginosa ATCC 27853 after 18 hrs by liquid microdilution method. The settings on record: ATCC 27853, 18 h. The procedure, abridged:
as §1

Converted amounts (≈) assume the structure as drawn.

Regarding `COc1ccc(-c2coc3cc(O[C@@H]4O[C@H](CO[C@@H]5O[C@@H](C)[C@H](O)[C@@H](O)[C@H]5O)[C@@H](O)[C@H](O[C@@H]5O[C@H](CO[C@@H]6O[C@@H](C)[C@H](O)[C@@H](O)[C@H]6O)[C@@H](O)[C@H](O)[C@H]5O)[C@H]4O)c(OC)c(OC)c3c2=O)cc1`, the MIC with Staphylococcus aureus, against Enterococcus faecalis, against Escherichia coli and with Pseudomonas aeruginosa was greater than 135 µM throughout.
With `COc1ccc(-c2coc3cc(O)c(OC)c(OC)c3c2=O)cc1`, the minimal inhibitory concentration (MIC) turned out to be 97.5 µM (≈ 32 µg/mL) against Staphylococcus aureus, 97.5 µM (≈ 32 µg/mL) in the experiment on Enterococcus faecalis, 390 µM (≈ 128 µg/mL) against Escherichia coli and 195 µM (≈ 64 µg/mL) with Pseudomonas aeruginosa.
As to `COc1ccc(-c2coc3cc(O[C@@H]4O[C@H](CO[C@@H]5O[C@@H](C)[C@H](O)[C@@H](O)[C@H]5O)[C@@H](O)[C@H](O)[C@H]4O)c(OC)c(OC)c3c2=O)cc1`, the minimum inhibitory concentration (MIC) is 48.4 µM (≈ 30.8 µg/mL) in the experiment on Staphylococcus aureus, 48.4 µM (≈ 30.8 µg/mL) in the experiment on Enterococcus faecalis, greater than 196 µM against Escherichia coli and 196 µM (≈ 125 µg/mL) against Pseudomonas aeruginosa.
